{
  "source": "ChEMBL document CHEMBL2146377",
  "about": "“Rational design of 4-aryl-1,2,3-triazoles for indoleamine 2,3-dioxygenase 1 inhibition” (J Med Chem, 2012)",
  "key": {"[1]": {"assay": "Dissociation constant, pKa of the compound at pH 11 to 12 by spectrophotometric analysis", "format": "physicochemical"}, "physchem": {"assay": "physchem", "conditions": "pH 2"}, "[2]": {"molecular_target": "T1, Indoleamine 2,3-dioxygenase 1 (Homo sapiens, UniProt P14902)", "assay": "Inhibition of human recombinant N-terminal His-tagged IDO1 (Ala2 to Gly403) overexpressed in Escherichia coli BL21 at pH 6.5 after 60 mins by HPLC analysis"}, "[3]": {"molecular_target": "Indoleamine 2,3-dioxygenase 1 (Mus musculus, UniProt P28776)", "sequence (P28776 whole entry)": "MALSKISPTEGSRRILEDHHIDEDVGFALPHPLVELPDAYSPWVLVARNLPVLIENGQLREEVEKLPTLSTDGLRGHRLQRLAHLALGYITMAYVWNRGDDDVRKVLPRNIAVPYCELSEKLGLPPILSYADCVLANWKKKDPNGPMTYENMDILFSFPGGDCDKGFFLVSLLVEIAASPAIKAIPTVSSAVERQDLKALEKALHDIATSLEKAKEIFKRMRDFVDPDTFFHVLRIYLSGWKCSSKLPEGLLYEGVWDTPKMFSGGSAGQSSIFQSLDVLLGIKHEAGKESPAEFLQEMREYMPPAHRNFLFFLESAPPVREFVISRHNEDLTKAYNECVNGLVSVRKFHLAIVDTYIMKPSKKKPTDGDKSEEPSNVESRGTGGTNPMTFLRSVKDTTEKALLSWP", "assay": "Inhibition of mouse IDO1 in P815 clone 6 cells by HPLC analysis", "format": "cell-based", "in_short": "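Murine mastocytoma P815 stably transfected cells were used: P815-mIDO1 clone 6 for mouse IDO1 and P815B-hIDO1 clone 6 for human IDO1. Cells with inhibitor were incubated at 37 °C until under 50% of tryptophan was consumed, as tracked in control wells by pDMAB absorbance at 480 nm. Supernatant was TCA-precipitated, and tryptophan and kynurenine were quantified by C18 HPLC. Values are the mean of ≥2 independent assays.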"}, "[4]": {"molecular_target": "T1, Indoleamine 2,3-dioxygenase 1", "assay": "Inhibition of human IDO1 transfected in mouse P815B clone-6 cells by HPLC analysis", "format": "cell-based"}, "[5]": {"molecular_target": "Tryptophan 2,3-dioxygenase (Mus musculus, UniProt P48776)", "sequence (P48776 whole entry)": "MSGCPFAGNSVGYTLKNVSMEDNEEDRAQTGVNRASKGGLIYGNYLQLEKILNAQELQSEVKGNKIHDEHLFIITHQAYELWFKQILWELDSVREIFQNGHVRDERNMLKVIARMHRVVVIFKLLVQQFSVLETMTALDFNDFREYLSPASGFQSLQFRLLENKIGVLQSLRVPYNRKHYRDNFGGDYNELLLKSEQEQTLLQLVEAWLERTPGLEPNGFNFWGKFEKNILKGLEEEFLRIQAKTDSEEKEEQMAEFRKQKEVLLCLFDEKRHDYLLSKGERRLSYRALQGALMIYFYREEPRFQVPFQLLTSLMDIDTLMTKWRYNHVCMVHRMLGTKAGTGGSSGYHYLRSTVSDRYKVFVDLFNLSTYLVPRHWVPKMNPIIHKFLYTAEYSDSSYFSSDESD", "assay": "Inhibition of mouse TDO in P815 clone 12 cells by HPLC analysis", "format": "cell-based"}, "[6]": {"molecular_target": "Tryptophan 2,3-dioxygenase (Homo sapiens, UniProt P48775)", "sequence (P48775 whole entry)": "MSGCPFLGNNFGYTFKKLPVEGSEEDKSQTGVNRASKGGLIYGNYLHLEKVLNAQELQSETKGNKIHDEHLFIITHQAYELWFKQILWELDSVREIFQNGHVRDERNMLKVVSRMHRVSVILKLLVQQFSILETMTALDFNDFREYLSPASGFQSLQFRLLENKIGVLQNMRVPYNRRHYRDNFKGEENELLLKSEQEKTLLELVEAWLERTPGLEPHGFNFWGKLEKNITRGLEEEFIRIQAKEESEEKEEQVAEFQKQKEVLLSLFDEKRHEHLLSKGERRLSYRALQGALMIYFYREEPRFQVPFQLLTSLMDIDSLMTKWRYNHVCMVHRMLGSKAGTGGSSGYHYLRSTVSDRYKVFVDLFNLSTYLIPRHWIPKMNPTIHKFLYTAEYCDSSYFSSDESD", "assay": "Inhibition of human TDO transfected in mouse P815B clone 19 cells by HPLC analysis", "format": "cell-based"}, "HepG2": {"system": "HepG2", "assay": "Cytotoxicity against human HepG2 cells after 24 hrs by MTS-PMS assay", "format": "functional", "conditions": "HepG2, 24 h, read-out: LD50 (the source's name)", "in_short": "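Hep G2 cells (2 × 10⁴ per well) in IMDM with 10% FCS exposed to compound titrated 0.001–100 μM for 24 h at 37 °C; living cells counted by MTS/PMS assay; LD₅₀ reported as mean of at least two independent assays with standard deviation.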"}, "[7]": {"molecular_target": "T1, Indoleamine 2,3-dioxygenase 1", "assay": "Inhibition of human IDO1 transfected in HEK293 clone 6 cells by HPLC analysis", "format": "cell-based"}, "[8]": {"molecular_target": "T1, Indoleamine 2,3-dioxygenase 1", "conditions": "at 1 mM"}},
  "note": "The source made the active and inactive calls. The calls are words filed in the database; no cut-off is given here.",
  "data": [
    {"molecule": "c1ccc(-c2c[nH]cn2)cc1", "values": [
      {"measurement": "pKa", "setting": "[1]", "result": 6.1},
      {"measurement": "pKa", "setting": "physchem", "result": 13.4}
    ]},
    {"molecule": "Clc1cccc(-c2c[nH]nn2)c1", "values": [
      {"measurement": "IC50", "setting": "[2]", "result": 1.2, "unit": "µM"},
      {"measurement": "IC50", "setting": "[3]", "result": 0.02, "unit": "µM"},
      {"measurement": "IC50", "setting": "[4]", "result": 0.62, "unit": "µM"},
      {"measurement": "IC50", "setting": "[5]", "result": "> 100", "unit": "µM"},
      {"measurement": "IC50", "setting": "[6]", "result": "> 100", "unit": "µM"},
      {"measurement": "CC50", "setting": "HepG2", "result": "> 100", "unit": "µM"},
      {"measurement": "inhibition", "setting": "[7]", "result": "Active"},
      {"measurement": "pKa", "setting": "physchem", "result": 8.32}
    ]},
    {"molecule": "Cc1[nH]nnc1-c1ccccc1", "values": [
      {"measurement": "inhibition", "setting": "[8]", "result": "inactive"},
      {"measurement": "pKa", "setting": "physchem", "result": 9.11}
    ]},
    {"molecule": "Clc1cc(-c2c[nH]nn2)ccn1", "values": [
      {"measurement": "IC50", "setting": "[2]", "result": 2.8, "unit": "µM"},
      {"measurement": "IC50", "setting": "[3]", "result": 0.06, "unit": "µM"},
      {"measurement": "IC50", "setting": "[4]", "result": 3.5, "unit": "µM"},
      {"measurement": "IC50", "setting": "[5]", "result": "> 100", "unit": "µM"},
      {"measurement": "IC50", "setting": "[6]", "result": "> 100", "unit": "µM"},
      {"measurement": "CC50", "setting": "HepG2", "result": "> 100", "unit": "µM"},
      {"measurement": "inhibition", "setting": "[7]", "result": "Active"},
      {"measurement": "pKa", "setting": "physchem", "result": 7.6}
    ]},
    {"molecule": "c1ccc(-c2nnn[nH]2)cc1", "values": [
      {"measurement": "inhibition", "setting": "[8]", "result": "inactive"},
      {"measurement": "pKa", "setting": "physchem", "result": 4.53}
    ]},
    {"molecule": "c1ccc(-c2cnn[nH]2)cc1", "values": [
      {"measurement": "pKa", "setting": "[1]", "result": 0.4},
      {"measurement": "IC50", "setting": "[3]", "result": 0.18, "unit": "µM"},
      {"measurement": "IC50", "setting": "[5]", "result": "> 100", "unit": "µM"},
      {"measurement": "IC50", "setting": "[6]", "result": "> 100", "unit": "µM"},
      {"measurement": "CC50", "setting": "HepG2", "result": "> 100", "unit": "µM"},
      {"measurement": "inhibition", "setting": "[7]", "result": "Active"},
      {"measurement": "pKa", "setting": "physchem", "result": 8.62}
    ]},
    {"molecule": "c1ccc(-c2nc[nH]n2)cc1", "values": [
      {"measurement": "pKa", "setting": "[1]", "result": 2.05},
      {"measurement": "inhibition", "setting": "[8]", "result": "inactive"},
      {"measurement": "pKa", "setting": "physchem", "result": 9.29}
    ]},
    {"molecule": "Fc1cc(-c2c[nH]nn2)ccn1", "values": [
      {"measurement": "IC50", "setting": "[2]", "result": 7.4, "unit": "µM"},
      {"measurement": "IC50", "setting": "[3]", "result": 0.12, "unit": "µM"},
      {"measurement": "IC50", "setting": "[4]", "result": 7, "unit": "µM"},
      {"measurement": "IC50", "setting": "[5]", "result": "> 100", "unit": "µM"},
      {"measurement": "IC50", "setting": "[6]", "result": "> 100", "unit": "µM"},
      {"measurement": "CC50", "setting": "HepG2", "result": "> 100", "unit": "µM"},
      {"measurement": "inhibition", "setting": "[7]", "result": "Active"},
      {"measurement": "pKa", "setting": "physchem", "result": 7.59}
    ]},
    {"molecule": "c1cc(-c2cnn[nH]2)ccn1", "values": [
      {"measurement": "IC50", "setting": "[2]", "result": 85, "unit": "µM"},
      {"measurement": "pKa", "setting": "physchem", "result": 7.85}
    ]},
    {"molecule": "Fc1cccc(-c2c[nH]nn2)c1", "values": [
      {"measurement": "IC50", "setting": "[2]", "result": 47, "unit": "µM"},
      {"measurement": "IC50", "setting": "[3]", "result": 1.1, "unit": "µM"},
      {"measurement": "IC50", "setting": "[4]", "result": "> 100", "unit": "µM"},
      {"measurement": "IC50", "setting": "[5]", "result": "> 100", "unit": "µM"},
      {"measurement": "IC50", "setting": "[6]", "result": "> 100", "unit": "µM"},
      {"measurement": "CC50", "setting": "HepG2", "result": "> 100", "unit": "µM"},
      {"measurement": "inhibition", "setting": "[7]", "result": "Active"},
      {"measurement": "pKa", "setting": "physchem", "result": 8.38}
    ]},
    {"molecule": "COc1ccccc1-c1c[nH]nn1", "values": [
      {"measurement": "IC50", "setting": "[3]", "result": 20, "unit": "µM"},
      {"measurement": "IC50", "setting": "[4]", "result": "> 100", "unit": "µM"},
      {"measurement": "IC50", "setting": "[5]", "result": "> 100", "unit": "µM"},
      {"measurement": "IC50", "setting": "[6]", "result": "> 100", "unit": "µM"},
      {"measurement": "CC50", "setting": "HepG2", "result": "> 100", "unit": "µM"},
      {"measurement": "inhibition", "setting": "[7]", "result": "Active"},
      {"measurement": "inhibition", "setting": "[8]", "result": "inactive"},
      {"measurement": "pKa", "setting": "physchem", "result": 8.99}
    ]},
    {"molecule": "Clc1ccc(-c2c[nH]nn2)cc1", "values": [
      {"measurement": "IC50", "setting": "[2]", "result": 530, "unit": "µM"},
      {"measurement": "pKa", "setting": "physchem", "result": 8.46}
    ]},
    {"molecule": "c1c[nH]nn1", "values": [
      {"measurement": "pKa", "setting": "[1]", "result": 1.17},
      {"measurement": "pKa", "setting": "physchem", "result": 9.26}
    ]},
    {"molecule": "Clc1ccccc1-c1c[nH]nn1", "values": [
      {"measurement": "IC50", "setting": "[2]", "result": 32, "unit": "µM"},
      {"measurement": "IC50", "setting": "[3]", "result": 1.5, "unit": "µM"},
      {"measurement": "IC50", "setting": "[4]", "result": "> 100", "unit": "µM"},
      {"measurement": "IC50", "setting": "[5]", "result": "> 100", "unit": "µM"},
      {"measurement": "IC50", "setting": "[6]", "result": "> 100", "unit": "µM"},
      {"measurement": "pKa", "setting": "physchem", "result": 8.5}
    ]},
    {"molecule": "Clc1cccc(-c2c[nH]nn2)c1Cl", "values": [
      {"measurement": "IC50", "setting": "[2]", "result": 23, "unit": "µM"},
      {"measurement": "IC50", "setting": "[3]", "result": 1.7, "unit": "µM"},
      {"measurement": "IC50", "setting": "[4]", "result": "> 100", "unit": "µM"},
      {"measurement": "IC50", "setting": "[5]", "result": "> 100", "unit": "µM"},
      {"measurement": "IC50", "setting": "[6]", "result": "> 100", "unit": "µM"},
      {"measurement": "CC50", "setting": "HepG2", "result": "> 100", "unit": "µM"},
      {"measurement": "inhibition", "setting": "[7]", "result": "Active"},
      {"measurement": "pKa", "setting": "physchem", "result": 8.06}
    ]},
    {"molecule": "Clc1ccc(Cl)c(-c2c[nH]nn2)c1", "values": [
      {"measurement": "IC50", "setting": "[2]", "result": 6.4, "unit": "µM"},
      {"measurement": "IC50", "setting": "[3]", "result": 0.15, "unit": "µM"},
      {"measurement": "IC50", "setting": "[4]", "result": 34, "unit": "µM"},
      {"measurement": "IC50", "setting": "[5]", "result": "> 100", "unit": "µM"},
      {"measurement": "IC50", "setting": "[6]", "result": "> 100", "unit": "µM"},
      {"measurement": "CC50", "setting": "HepG2", "result": "> 100", "unit": "µM"},
      {"measurement": "inhibition", "setting": "[7]", "result": "Active"},
      {"measurement": "pKa", "setting": "physchem", "result": 8.17}
    ]},
    {"molecule": "c1nc[nH]n1", "note": "[1,2,4-TRIAZOLE]", "values": [
      {"measurement": "pKa", "setting": "[1]", "result": 2.19},
      {"measurement": "pKa", "setting": "physchem", "result": 10.3}
    ]}
  ]
}
